# Results reported in ChEMBL document CHEMBL1255468 (Antimicrob Agents Chemother, 2010).
# Active and inactive are the calls of the source. No cut-off for these calls is given here.
# How the values were obtained:
# [1] = tested on: Trypanosoma cruzi; assay: Antitrypanosomal activity against Trypanosoma cruzi Y infected in mouse assessed as decrease in mouse mortality at 200 mg/kg, po after 20 days post infection; format: functional, organism-based; design: dose 200 mg/kg
# Procedure, shortened: (§1)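 Male Swiss mice (6–8 weeks, 18–20 g), 8–10 per group, infected i.p. with 10^4 bloodstream trypomastigotes (Y strain). On dpi 5, a single 200 mg/kg oral gavage dose was given in water with 10% Tween-80. Parasitemia was counted daily from dpi 6 to 21 by the Pizzi-Brener method. Body weight was recorded weekly. Mortality was recorded daily, and cumulative mortality at 40 dpi and M50 were calculated.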
# [2] = tested on: Trypanosoma cruzi; assay: Antitrypanosomal activity against Trypanosoma cruzi Y infected in mouse assessed as decrease in parasitemia in blood at 200 mg/kg, po upto 40 days post infection; format: functional; procedure, shortened: as §1
# [3] = tested on: Trypanosoma cruzi; assay: Antitrypanosomal activity against Trypanosoma cruzi amastigotes infected in mouse peritoneal macrophages assessed as endocytic index after 1 day; format: functional, organism-based; details: 24 h
# Procedure, shortened: (§2)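 Swiss mouse peritoneal macrophages (3 × 10^5/well) were plated for 24 h, then infected with Y-strain trypomastigotes (10:1) in DMEM with 10% FCS for 3 h. Free parasites were washed off, and compounds were added at 2.5–30 µM final for 1–4 days. Cells were fixed in Bouin's solution and stained with Giemsa. Percent infection and endocytic index (parasites/100 cells) were counted, and IC50 was derived. Three independent experiments.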
# [4] = tested on: Trypanosoma cruzi; assay: Antitrypanosomal activity against Trypanosoma cruzi amastigotes infected in mouse peritoneal macrophages assessed as endocytic index after 4 day; format: functional, organism-based; details: 96 h; procedure, shortened: as §2
# [5] = tested on: Trypanosoma cruzi; assay: Antitrypanosomal activity against Trypanosoma cruzi infected in mouse assessed as decrease in mortality rate at 100 mg/kg, po after 6 days post infection; format: functional, organism-based; design: dose 100 mg/kg
# Procedure, shortened: (§3)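 Male Swiss mice, 8–10 per group, infected i.p. with 10^4 bloodstream trypomastigotes. From dpi 6, mice received 10 consecutive daily gavage doses of 100 mg/kg in water with 10% Tween-80. Parasitemia was read daily on dpi 6–21 by the Pizzi-Brener method. Mortality was noted daily, and %CM at 40 dpi and M50 were calculated.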
# [6] = tested on: Trypanosoma cruzi; assay: Antitrypanosomal activity against Trypanosoma cruzi amastigotes infected in mouse peritoneal macrophages assessed as endocytic index after 3 day; format: functional, organism-based; details: 72 h; procedure, shortened: as §2
# [7] = tested on: Mus musculus; assay: Toxicity in mouse assessed as GOT level in blood at 400 mg/kg, po after 4 days; format: organism-based; design: dose 400 mg/kg, route oral; details: in vivo, 96 h
# Procedure, shortened: (§4)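 Uninfected male Swiss mice, 8–10 per group, received by gavage either a single 400 mg/kg dose or 10 doses of 100 mg/kg (vehicle water with 10% Tween-80). GOT, GPT and urea were measured directly in blood with the Reflotron system, and body weight was recorded. Single-dose toxicity was analyzed 4 days after treatment.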
# [8] = tested on: Trypanosoma cruzi; assay: Antitrypanosomal activity against Trypanosoma cruzi infected in mouse assessed as reduction in inflammatory foci in cardiac muscle at 100 mg/kg, po after 6 days post infection; format: functional, organism-based; design: dose 100 mg/kg; details: Muscle tissue
# Procedure, shortened: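 Infected mice were dosed by gavage at 100 mg/kg daily for 10 days from dpi 6. Two mice per group were euthanized at 14 dpi. Paraffin heart sections were stained with hematoxylin-eosin. Under a 40× objective, parasite nests and inflammatory foci (≥10 mononuclear cells) were counted per mm2 over 30 fields.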
# [9] = tested on: Trypanosoma cruzi; assay: Antitrypanosomal activity against Trypanosoma cruzi amastigotes infected in mouse peritoneal macrophages assessed as inhibition of infection after 2 day; format: functional, organism-based; details: 48 h; procedure, shortened: as §2
# [10] = tested on: Trypanosoma cruzi; assay: Antitrypanosomal activity against Trypanosoma cruzi amastigotes infected in mouse peritoneal macrophages assessed as inhibition of infection after 1 day; format: functional, organism-based; details: 24 h; procedure, shortened: as §2
# [11] = tested on: Trypanosoma cruzi; assay: Antitrypanosomal activity against Trypanosoma cruzi Y infected in mouse assessed as decrease in mouse mortality at 200 mg/kg, po upto 40 days post infection; format: functional, organism-based; design: dose 200 mg/kg; procedure, shortened: as §1
# [12] = tested on: Trypanosoma cruzi; assay: Antitrypanosomal activity against Trypanosoma cruzi amastigotes infected in mouse peritoneal macrophages assessed as endocytic index after 2 day; format: functional, organism-based; details: 48 h; procedure, shortened: as §2
# [13] = tested on: Mus musculus; assay: Toxicity in mouse assessed as urea level in blood at 400 mg/kg, po after 4 days; format: organism-based; design: dose 400 mg/kg, route oral; details: in vivo, 96 h; procedure, shortened: as §4
# [14] = Cytotoxicity against swiss mouse HMC after 48 hrs by MTT assay; details: read-out: LC50
# Procedure, shortened: (§5)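 Uninfected host cells were exposed to compounds at 37°C for 2 days, with compound stocks in DMSO. Cells were Swiss mouse peritoneal macrophages or primary mouse embryo heart muscle cells (18-day embryos, trypsin/collagenase dissociated, gelatin-coated coverslips, DMEM with horse and fetal calf sera, chicken embryo extract). Viability was read by MTT at 490 nm to give LC50.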
# [15] = tested on: Trypanosoma cruzi; assay: Antitrypanosomal activity against Trypanosoma cruzi trypomastigotes assessed as shrinkage of cell surface and body at 11.6 uM after 24 hrs by scanning electron microscopy; format: functional, organism-based
# Procedure, shortened: (§6)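 Trypomastigotes (5 × 10^6/ml) were treated for 24 h and adhered to poly-L-lysine coverslips. They were fixed in 2.5% glutaraldehyde in 0.1 M cacodylate (pH 7.2) for 40 min and postfixed for 30 min in 1% OsO4, 0.8% ferricyanide and 2.5 mM CaCl2. Samples were acetone-dehydrated, critical-point dried, gold-coated (20 nm) and examined by scanning EM.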
# [16] = Cytotoxicity against Swiss mouse peritoneal macrophages after 48 hrs by MTT assay; format: cell-based, Peritoneal macrophage cell; details: read-out: LC50; procedure, shortened: as §5
# [17] = tested on: Trypanosoma cruzi; assay: Antitrypanosomal activity against Trypanosoma cruzi amastigotes infected in mouse peritoneal macrophages assessed as inhibition of infection after 4 day; format: functional, organism-based; details: 96 h; procedure, shortened: as §2
# [18] = tested on: Trypanosoma cruzi; assay: Antitrypanosomal activity against Trypanosoma cruzi amastigotes infected in mouse embryo heart muscle cells assessed as endocytic index at 40 uM; format: functional, organism-based
# Procedure, shortened: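 Mouse embryo heart muscle cells (10^5/well) were plated on gelatin-coated coverslips and infected after 24 h with trypomastigotes at 10:1 parasite/host cell. After another 24 h, cultures were washed and exposed to compounds at 10–40 µM final. At intervals, cells were fixed in Bouin's solution and stained with Giemsa. Percent infection and endocytic index (parasites/100 cells) were counted, and IC50 was derived.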
# [19] = tested on: Mus musculus; assay: Toxicity in mouse assessed as body weight at 400 mg/kg, po after 4 days; format: organism-based; design: dose 400 mg/kg, route oral; details: in vivo, 96 h; procedure, shortened: as §4
# [20] = Selectivity index, ratio of LC50 for mouse peritoneal macrophages to IC50 for inhibition of Trypanosoma cruzi amastigotes
# Procedure, shortened: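 SI = LC50/IC50 in peritoneal macrophages. LC50 came from the 2-day MTT assay on uninfected macrophages. Cells were Bouin-fixed and Giemsa-stained, and endocytic index (parasites/100 cells) was counted. Three independent experiments.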
# [21] = tested on: Trypanosoma cruzi; assay: Antitrypanosomal activity against Trypanosoma cruzi trypomastigotes assessed as shortening of flagellum at 11.6 uM after 24 hrs by scanning electron microscopy; format: functional, organism-based; procedure, shortened: as §6
# [22] = tested on: Mus musculus; assay: Toxicity in mouse assessed as GPT level in blood at 400 mg/kg, po after 4 days; format: organism-based; design: dose 400 mg/kg, route oral; details: in vivo, 96 h; procedure, shortened: as §4
# [23] = tested on: Trypanosoma cruzi; assay: Antitrypanosomal activity against Trypanosoma cruzi infected in mouse assessed as decrease in parasitemia in blood at 100 mg/kg, po after 6 days post infection; format: functional; details: 144 h; procedure, shortened: as §3
# [24] = tested on: Trypanosoma cruzi; assay: Antitrypanosomal activity against Trypanosoma cruzi amastigotes infected in mouse peritoneal macrophages assessed as inhibition of infection after 3 day; format: functional, organism-based; details: 72 h; procedure, shortened: as §2
compound,measurement,setting,value
Cn1c([N+](=O)[O-])cnc1-c1nnc(N/N=C\c2ccc([N+](=O)[O-])cc2)s1,Activity,[1],inactive
same,Activity,[2],Active
Cn1c([N+](=O)[O-])cnc1-c1nnc(N/N=C\c2ccc(O)cc2)s1,IC50,[3],5 µM
same,IC50,[4],1.3 µM
same,Activity,[5],inactive
same,IC50,[6],3.2 µM
same,Activity,[7],76.6 U/L
same,Activity,[8],Active
same,IC50,[9],6 µM
same,IC50,[10],7.1 µM
same,Activity,[11],Active
same,IC50,[12],2.9 µM
same,Activity,[13],58.6 mg/dL
same,CC50 at 48 h,[14],> 240 µM
same,Activity,[15],Active
same,CC50 at 48 h,[16],> 100 µM
same,IC50,[17],1.7 µM
same,Activity,[18],inactive
same,Activity,[2],50%
same,Activity,[19],25.5 g
same,Ratio LC50/IC50,[20],>41
same,Activity,[21],Active
same,Activity,[22],24.4 U/L
same,inhibition in vivo at 100 mg/kg,[23],46%
same,IC50,[24],6.2 µM
COc1ccc(/C=N\Nc2nnc(-c3ncc([N+](=O)[O-])n3C)s2)cc1O,Activity,[11],inactive
same,Activity,[2],inactive
Cn1c([N+](=O)[O-])cnc1-c1nnc(N/N=C\c2ccccc2O)s1,Activity,[11],inactive
same,Activity,[2],inactive
